Screening results (PubChem)
Beta apoptosis: blocks beta cell apoptosis. protection from apoptosis, % (test concentration not listed). 0.8% of 300,000 active. AID 435005. INS-1E cytokine-induced death, ATP luminescence, 48 h; percent of positive-control rescue, neutral wells zero;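 active = Every replicate reaches about 75%, or at least half do and their mean reaches it too, limit read from the data; inconclusive = At least half of replicates reach the limit but their mean does not; inactive = Under half of replicates reach the limit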;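 also: 0% = cytokine-treated negative control wells and 100% = positive control rescue; higher means more ATP so stronger rescue from cytokine killing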
GRIN3A LBD mod: NR3A (human) ligand-binding domain modulation | 2.5% of 340,000 active | Tm shift relative to glycine control, % at 25 µM | NR3A LBD differential scanning fluorimetry, Tm shift; 0% = protein alone, 100% = glycine-bound protein;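 active = melting temperature shift of at least 10% of the positive control shift, at one fixed dose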
CHOP inh: blocks CHOP induction under ER stress; CHO-K1 CHOP-promoter luciferase, tunicamycin-induced, 15-18 h; inhibition, % at 10 µM; 3.8% of 220,000 active;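 active = compounds that reduced the stress-induced luciferase reporter signal by more than about 70% of percent inhibition, limit read from the data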;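 also: 0% = tunicamycin plus vehicle and 100% = wells without tunicamycin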
PREPL inh: inhibitors of human prolyl oligopeptidase-like enzyme PREPL | Q4J6C6 | AID 2751 | inhibition, % at 5.96 µM | 0.68% of 320,000 active | recombinant PREPL, fluorescence polarization activity-based probe; in the data active = inhibition above about 43%;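 also: 0% = enzyme with DMSO and 100% = wells lacking enzyme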
Target sequence (Q4J6C6 whole entry, looked up): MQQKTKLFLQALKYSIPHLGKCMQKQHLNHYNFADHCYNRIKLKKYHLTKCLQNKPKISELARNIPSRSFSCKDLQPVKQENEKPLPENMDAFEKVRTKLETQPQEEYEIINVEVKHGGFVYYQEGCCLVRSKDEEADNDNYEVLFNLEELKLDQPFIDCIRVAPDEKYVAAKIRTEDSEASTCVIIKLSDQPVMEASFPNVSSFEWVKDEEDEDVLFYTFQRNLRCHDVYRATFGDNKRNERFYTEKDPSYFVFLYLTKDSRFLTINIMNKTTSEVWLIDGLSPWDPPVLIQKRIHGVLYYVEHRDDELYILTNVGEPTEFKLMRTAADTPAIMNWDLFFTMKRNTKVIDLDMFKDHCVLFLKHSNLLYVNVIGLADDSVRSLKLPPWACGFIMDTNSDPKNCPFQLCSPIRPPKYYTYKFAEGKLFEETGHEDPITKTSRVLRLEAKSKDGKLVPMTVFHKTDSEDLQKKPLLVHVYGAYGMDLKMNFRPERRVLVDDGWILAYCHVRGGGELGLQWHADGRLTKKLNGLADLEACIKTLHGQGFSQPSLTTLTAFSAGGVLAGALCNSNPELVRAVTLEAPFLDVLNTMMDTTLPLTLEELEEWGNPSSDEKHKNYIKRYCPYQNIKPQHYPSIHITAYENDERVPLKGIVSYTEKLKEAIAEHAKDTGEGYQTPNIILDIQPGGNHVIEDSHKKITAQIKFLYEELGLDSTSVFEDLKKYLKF
T cruzi inh: T. cruzi replication inhibition; T. cruzi beta-gal in NIH3T3, luminescence, 90 h; inhibition, % (concentration not given with the values); 1.4% of 300,000 active; AID 1885;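 active = mean inhibition across valid replicates above about 55%, limit read from the data; inconclusive = mean below that limit but half or more replicates reach it; inactive = mean below it, under half of replicates reach it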;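 also: signal also drops with host cell toxicity which is not excluded here; 0% = plate median of DMSO wells and 100% = zero luminescence signal; higher percent means less beta-gal luminescence so fewer parasites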
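Assay system: NIH/3T3 host cells with β-galactosidase reporter T. cruzi; input: 5,000 host fibroblasts per well; compound: single 50 nL compound addition per well in DMSO; timing: ≥90 h infection period, 3 h prior cell attachment; measured by: GalScreen β-gal luminescence, detergent lysis, 60 min; evaluation: percent inhibition of parasite-derived β-gal signal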
CSC inhib: cancer stem cell inhibition. cancer stem cell-like cells viability, luminescence. inhibition, % at 7.5 µM. 1.1% of 300,000 active. AID 2717; in the data active = inhibition above about 75%; inconclusive = no clear call, values can overlap the other calls; tested in HMLE shEcad cells
* hit, by the source's call; ? = inconclusive; / = no result shown. An excerpt weighted towards active compounds, which were near 6.7% of everything screened.

SMILES	Beta apoptosis	GRIN3A LBD mod	CHOP inh	PREPL inh	T cruzi inh	CSC inhib
C[C@H](Cc1ccc(O)c(O)c1)[C@@H](C)Cc1ccc(O)c(O)c1	/	/	-7	/	/	/
COc1cc(OC)cc(C(=O)Nc2ccccc2C(=O)NC2CC2)c1	1	3	/	13	/	/
N=c1n(CC(=O)c2ccc([N+](=O)[O-])cc2)c2ccccc2n1Cc1ccccc1	15	-1	75*	5	26	-5
NC(=O)c1ccccc1NC(=O)C1CCCO1 (configuration not stated)	/	-2	/	1	-8	-5
Cc1c(Cl)cccc1NC(=O)Nc1ccc(C(N)=O)cc1	-4	11*	10	2	-36	/
Cc1ccc(Cl)cc1NC(=S)N1CCCCCC1	-7	2	/	/	/	-8
Cc1ccc(SCCNC(=S)Nc2ccc(C)c(C)c2)cc1	5	7	75*	7	-12	30
COc1cc2sc3ccc(C#CC4(O)CCCCC4)cc3c(=O)c2cc1OC	36	-18	/	-3	49	10
COc1cc2cc3c(N)c(C(=O)Nc4sc(C)c(C)c4C#N)sc3nc2cc1OC	9	19*	81*	3	-42	-5
Cc1onc(-c2ccccc2)c1-c1nnc(COC(=O)c2ccc(O)cc2)o1	/	10*	/	/	/	/
OC(CSc1c(Cl)cccc1Cl)CN1CCN(c2ccc(F)cc2)CC1 (configuration not stated)	5	-13	88*	-28	37	3
COc1cccc(CN2CCN(Cc3c(C)nn(C(C)C)c3C)CC2CCO)c1 (configuration not stated)	-4	-1	6	12	71*	-1
N#Cc1c([N+](=O)[O-])cc([N+](=O)[O-])cc1S(=O)(=O)Cc1ccccc1	113*	-14	/	9	/	125*
COC(=O)Nc1ccc(S(=O)(=O)N2CCCCC2C(=O)O)cc1 (configuration not stated)	-4	0	-1	0	-4	-16
Oc1ccc(N=Nc2ccccc2)cc1	4	5	/	-6	-14	21
O=C(NCCCNC(=O)c1cccnc1)c1ccc(Cl)cc1	/	-6	/	-4	7	-8
CCS(=O)(=O)Nc1ccc(-c2nc3cccnc3s2)cc1	-13	-5	22	4	-11	-10
CC(C)n1cnc2c(NCc3ccccc3)cc(Cc3ccc(F)cc3)cc21	11	3	/	13	/	129*
Cc1c2c(n3c(nc4ccccc43)c1C#N)N(CCCN(C)C)CC2	5	0	-3	28	63*	-14
Cc1ccc(NC(=O)CS(=O)CC(=O)Nc2ccc3c(c2)OCO3)cc1Cl (configuration not stated)	3	30*	27	10	-5	12
COc1ccc(/C=C2\Sc3ccc(C(=O)N4CCCC4)cc3N(C)C2=O)cc1OC	5	-2	/	7	6	-5
CN(CCOc1ccccc1)C(=O)c1cc([N+](=O)[O-])cc([N+](=O)[O-])c1	-9	1	-5	9	64*	1
Cc1csc(SC(C)c2nc3scc(-c4ccccc4)c3c(=O)[nH]2)n1 (configuration not stated)	-4	1	43	-14	3	5
COc1ccc(N(CC(=O)NCc2ccc(F)cc2)C(=O)c2snc(C(N)=O)c2N)cc1	-9	-1	/	-11	-17	-4
CCSc1ccc(-c2cccc([N+](=O)[O-])c2)nn1	7	0	6	10	1	-20
SMILES	Beta apoptosis	GRIN3A LBD mod	CHOP inh	PREPL inh	T cruzi inh	CSC inhib
Cc1nc2scc(-c3ccc(C(C)(C)C)cc3)c2c(=O)n1N	/	-1	76*	0	-8	-9
Cc1nn(Cc2ccccc2)c(Cl)c1/C=N/NC(=O)CNc1cccc(C(F)(F)F)c1	-2	27*	94*	10	23	7
Cc1cccc(C)c1NC(=S)Nc1ccc(Cl)c(Cl)c1	1	-1	13	-3	2	5
Cc1[nH]c2ccccc2c1C(=O)/C=C\c1ccccc1Cl	4	11*	74*	1	10	-11
CCC(=O)Nc1cc2nn(-c3ccc(C)cc3)nc2cc1C	-12	-2	91*	10	-1	-3
CCN(CC)c1ccc(C(=O)OCc2cc(=O)oc3cc(O)ccc23)cc1	31	4	51	21	11	84*
NC(=O)c1ccc(NC(=O)c2ccc(COc3ccccc3Br)cc2)cc1	/	22*	/	/	/	/
Cn1c(=O)c2c(nc(N3CCc4ccccc4C3)n2Cc2ccc(Br)cc2)n(C)c1=O	-1	11*	43	-16	12	-2
c1nc(SSc2ncnc3nc[nH]c23)c2[nH]cnc2n1	/	7	/	/	/	/
CC(C)COC(=O)N(C)c1ccc(C(O)(C(F)(F)F)C(F)(F)F)cc1	/	1	93*	23	2	22
COc1cc(NC(=O)c2ccc(C)c([N+](=O)[O-])c2)ccc1NC(=O)c1ccco1	-7	/	-15	11	2	1
c1csc(CNc2nc(-c3cccs3)nc3ccccc23)c1	-1	10	-6	-5	44	47
COc1ccc(NC(=O)Nc2nc3c(s2)CCCC3)cc1	7	22*	43	23	19	26
COc1ccc(-c2sc3cc4c(cc3c2C#CC2(N)CCCCC2)OCO4)cc1	3	-5	/	42	/	130*
O=C(COC(=O)c1cc(C(F)(F)F)cc(C(F)(F)F)c1)NCc1ccc(Cl)cc1	-1	-14	73*	3	-4	-4
Cc1ccc2[nH]cc(C(=O)CN3CCN(C)CC3)c2c1	-5	0	2	6	40	/
CCc1nnc(NC(=O)CSc2nc(C3CCCCC3)nc3ccccc23)s1	6	3	47	-6	11	-19
CCN(CC)S(=O)(=O)c1ccc2c(c1)C(=NO)c1cc(S(=O)(=O)N(CC)CC)ccc1-2	22	5	-22	-2	63*	85*
O=C(O)C1Cc2ccccc2CN1C(=O)CCl (configuration not stated)	-6	-3	-8	-6	5	-11
Nc1cc(-c2ccc(Cl)cc2)nn1S(=O)(=O)c1cccc2nsnc12	5	19*	80*	15	25	11
CCCCC1=CC2=C(c3ccco3)C(=O)C(C)(OC(=O)c3ccc(OC)cc3)C(=O)C2=CN1c1ccc(OC)cc1 (configuration not stated)	3	-1	-49	25	-4	34
